The record followed here is ChEMBL document CHEMBL5346895, “Small molecule inhibitors of intestinal epithelial anion exchanger SLC26A3 (DRA) with a luminal, extracellular site of action” (Eur J Med Chem, 2023).

Structures are written as SMILES.

Experiment [1] deals with T1, Pendrin (Homo sapiens) (UniProt O43511).
T1 sequence (whole entry): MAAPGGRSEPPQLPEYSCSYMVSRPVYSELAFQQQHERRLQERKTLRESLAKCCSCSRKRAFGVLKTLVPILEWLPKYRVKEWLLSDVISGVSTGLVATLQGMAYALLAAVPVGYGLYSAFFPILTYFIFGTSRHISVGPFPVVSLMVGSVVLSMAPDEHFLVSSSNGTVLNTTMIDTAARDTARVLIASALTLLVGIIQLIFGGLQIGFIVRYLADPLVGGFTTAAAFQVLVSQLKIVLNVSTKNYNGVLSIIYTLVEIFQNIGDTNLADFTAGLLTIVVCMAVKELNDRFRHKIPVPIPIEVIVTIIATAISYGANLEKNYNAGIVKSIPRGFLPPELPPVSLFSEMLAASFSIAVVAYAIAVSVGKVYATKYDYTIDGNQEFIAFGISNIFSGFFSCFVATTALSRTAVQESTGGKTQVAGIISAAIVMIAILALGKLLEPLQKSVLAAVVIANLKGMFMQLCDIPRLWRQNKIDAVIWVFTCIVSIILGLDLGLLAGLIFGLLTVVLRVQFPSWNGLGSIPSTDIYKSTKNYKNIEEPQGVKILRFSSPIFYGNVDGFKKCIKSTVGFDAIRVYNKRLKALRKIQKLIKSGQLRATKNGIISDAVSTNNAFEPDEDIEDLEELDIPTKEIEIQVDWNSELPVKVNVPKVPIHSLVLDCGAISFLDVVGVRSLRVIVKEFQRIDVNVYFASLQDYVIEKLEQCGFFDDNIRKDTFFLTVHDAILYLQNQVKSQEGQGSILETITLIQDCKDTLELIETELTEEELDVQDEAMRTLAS
The experiment can be described thus: Inhibition of SLC26A4 (unknown origin) at 10 uM by YFP-based assay relative to control.

Experiment [2] deals with T2, Anoctamin-1 (Homo sapiens) (UniProt Q5XXA6).
T2 sequence (whole entry): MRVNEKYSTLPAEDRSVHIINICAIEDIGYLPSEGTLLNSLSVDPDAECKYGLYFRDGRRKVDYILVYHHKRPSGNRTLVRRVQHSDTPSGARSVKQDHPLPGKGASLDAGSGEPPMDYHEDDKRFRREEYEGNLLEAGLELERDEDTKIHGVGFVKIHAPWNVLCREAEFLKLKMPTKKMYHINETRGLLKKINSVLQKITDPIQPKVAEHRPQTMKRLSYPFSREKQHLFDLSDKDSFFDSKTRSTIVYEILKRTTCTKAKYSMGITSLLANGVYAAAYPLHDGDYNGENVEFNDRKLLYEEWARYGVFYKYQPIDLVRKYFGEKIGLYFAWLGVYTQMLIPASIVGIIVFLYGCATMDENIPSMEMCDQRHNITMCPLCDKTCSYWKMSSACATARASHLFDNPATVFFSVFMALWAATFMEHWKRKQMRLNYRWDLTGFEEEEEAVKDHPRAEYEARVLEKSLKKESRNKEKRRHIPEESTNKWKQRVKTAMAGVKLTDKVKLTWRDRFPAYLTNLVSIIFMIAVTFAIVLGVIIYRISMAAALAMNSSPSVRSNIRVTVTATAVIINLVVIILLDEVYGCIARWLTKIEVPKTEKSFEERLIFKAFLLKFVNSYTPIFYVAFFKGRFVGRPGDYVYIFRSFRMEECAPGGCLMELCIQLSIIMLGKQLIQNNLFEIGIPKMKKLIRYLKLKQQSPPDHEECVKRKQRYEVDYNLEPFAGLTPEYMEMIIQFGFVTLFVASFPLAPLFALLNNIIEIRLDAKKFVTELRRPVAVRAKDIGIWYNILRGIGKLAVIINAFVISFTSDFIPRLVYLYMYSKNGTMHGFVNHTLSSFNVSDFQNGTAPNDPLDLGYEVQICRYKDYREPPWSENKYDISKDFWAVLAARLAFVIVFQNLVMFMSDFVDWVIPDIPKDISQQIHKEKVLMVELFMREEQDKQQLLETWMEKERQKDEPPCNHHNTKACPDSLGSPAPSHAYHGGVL
The experiment can be described thus: Inhibition of TMEM16A (unknown origin) at 10 uM by YFP-based assay relative to control.

Experiment [3] deals with T3, Chloride anion exchanger (Mus musculus) (UniProt Q9WVC8).
T3 sequence (whole entry): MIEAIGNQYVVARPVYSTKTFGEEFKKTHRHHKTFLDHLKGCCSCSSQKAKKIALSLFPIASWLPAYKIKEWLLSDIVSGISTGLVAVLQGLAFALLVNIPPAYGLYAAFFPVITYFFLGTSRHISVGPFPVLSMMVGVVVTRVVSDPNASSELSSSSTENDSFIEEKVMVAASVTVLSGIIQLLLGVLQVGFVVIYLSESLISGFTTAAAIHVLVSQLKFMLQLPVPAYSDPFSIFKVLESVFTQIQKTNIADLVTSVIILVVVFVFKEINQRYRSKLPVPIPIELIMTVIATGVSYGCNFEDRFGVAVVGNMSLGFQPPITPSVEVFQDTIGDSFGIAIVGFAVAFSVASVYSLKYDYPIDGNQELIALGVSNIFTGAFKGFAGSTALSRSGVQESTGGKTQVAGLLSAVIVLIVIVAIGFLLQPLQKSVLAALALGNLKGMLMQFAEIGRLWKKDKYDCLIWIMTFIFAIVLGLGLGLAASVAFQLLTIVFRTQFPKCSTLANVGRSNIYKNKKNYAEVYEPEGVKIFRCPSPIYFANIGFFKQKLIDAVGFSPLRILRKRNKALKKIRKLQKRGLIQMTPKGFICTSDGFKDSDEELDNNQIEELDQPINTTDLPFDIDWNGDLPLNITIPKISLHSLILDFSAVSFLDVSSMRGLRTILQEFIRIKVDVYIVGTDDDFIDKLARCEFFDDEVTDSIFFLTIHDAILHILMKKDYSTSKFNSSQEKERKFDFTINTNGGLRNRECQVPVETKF
The experiment can be described thus: Inhibition of mouse SLC26A3 expressed in FRT cells coexpressing YFP iodide-sensing protein at 2 times IC50 measured for 14 secs by fluorescence quenching analysis relative to control. In kind it is cell-based. The following applies: time 14.0 sec. The method in brief:
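Onset kinetics in FRT cells co-expressing murine slc26a3 and YFP halide sensor. […] Fluorescence read for 1 s before and 12 s after syringe-pump addition of iodide solution (NaCl replaced by 140 mM NaI). Inhibition taken from the quenching rate.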

In experiment [4] the target is T3, Chloride anion exchanger (Mus musculus). The experiment can be described thus: Inhibition of mouse SLC26A3 expressed in FRT cells coexpressing YFP iodide-sensing protein at 5 times IC50 incubated for 10 mins followed by compound washout by fluorescence quenching analysis relative to control. The experiment is classed as cell-based.
Experiment [5] has the same target. The experiment can be described thus: Inhibition of mouse SLC26A3 expressed in FRT cells coexpressing YFP iodide-sensing protein at 5 times IC50 incubated for 10 mins by fluorescence quenching analysis relative to control. In kind it is cell-based.

As a reminder, the inhibition is the change of the read-out against control, counted positive when it falls. On to `Cc1cc(C)cc(N(C)S(=O)(=O)c2nnc(NC(=O)COc3ccc(C)c(C)c3)s2)c1`, for which the inhibition in experiment [1] amounted to 17%; in experiment [2], 83%.
For `Cc1ccccc1COc1ccc2oc(-c3ccccc3)c(C(=O)O)c2c1`, the inhibition in experiment [1] is -13%; in experiment [3] it was 38%; in experiment [2], 2%; in experiment [4] it was 25%; in experiment [5], 87%.
Turning to `O=c1cc(COc2ccccc2Cl)nc2scc(-c3ccccc3)n12`, the inhibition in experiment [3] stood at 66%; in experiment [2] it was 4%; in experiment [4], 32%; in experiment [5] it was 92%.
`O=C(Nc1cccc(-c2nc3ccccc3c(=O)o2)c1)c1ccc(Cl)cc1`: the inhibition in experiment [1] is -3%; in experiment [2] it was -1%.
